assay: Effect of compound on oxygen affinity, expressed as P50 (mmHg) at 10 mM concentration in the absence of Inositol hexa phosphate (IHP); assay type: functional
Summary of the method: (§1)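 Hemoglobin A (1.0 mM) incubated with carbamate reagent in 0.1 M Tris-HCl, pH 7.3, at 37 °C for 2 h. Extent of modification and oxygen affinity (p50, mmHg) then measured by a previously described method. Oxygen binding was read with and without inositol hexaphosphate. At 10 mM, reagent concentration is uncertain for some compounds because of incomplete solubility.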

| SMILES | P50 [mmHg] |
| --- | --- |
| NC(=O)Oc1ccccc1 | 5 |

assay: Effect of compound on oxygen affinity, was expressed as P50 (mmHg) at 10 mM concentration in the absence of Inositol hexa phosphate (IHP); assay type: functional; summary of the method: as §1

| SMILES | P50 [mmHg] |
| --- | --- |
| CN(C)C(=O)Oc1c(Br)cc(Br)cc1C(=O)OCc1ccccc1 | 7 |
| CN(C)C(=O)Oc1ccccc1C(=O)O | 6 |
| COC(=O)c1ccc(OC(N)=O)cc1 | 6.5 |
| CN(C)C(=O)Oc1ccccc1C(=O)OCc1ccccc1 | 6 |
| COC(=O)c1ccccc1OC(N)=O | 6 |
| NC(=O)Oc1ccccc1C(=O)O | 6 |

assay: Effect of compound on modification of deoxy form of hemoglobin was expressed as percent modification at 5 mM concentration; assay type: functional
Summary of the method: (§2)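 Human hemoglobin A (1.0 mM) treated with reagent in 0.1 M Tris-HCl buffer, pH 7.3, at 37 °C for 2 h. Extent of modification and oxygen affinity (p50, mm) then determined by a previously described method; p50 read with and without inositol hexaphosphate. Reagent concentration uncertain for some compounds owing to incomplete solubility.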

| SMILES | Modification of hemoglobin [%] |
| --- | --- |
| CN(C)C(=O)Oc1c(Br)cc(Br)cc1C(=O)OCc1ccccc1 | 0 |
| COC(=O)c1ccc(OC(N)=O)cc1 | 58 |
| CN(C)C(=O)Oc1ccccc1C(=O)OCc1ccccc1 | 0 |
| COC(=O)c1ccccc1OC(N)=O | 52 |
| NC(=O)Oc1ccccc1C(=O)OCc1ccccc1 | 46 |
| NC(=O)Oc1ccccc1C(=O)O | 58 |

assay: Effect of compound on oxygen affinity, expressed as P50 (mmHg) at 5 mM concentration in the presence of Inositol hexa phosphate (IHP); assay type: functional; summary of the method: as §1

| SMILES | P50 [mmHg] |
| --- | --- |
| NC(=O)Oc1ccccc1 | 39 |

assay: Effect of compound on modification of oxy form of hemoglobin was expressed as percent modification at 10 mM concentration, concentration is uncertain due to incomplete solubility; assay type: functional; summary of the method: as §1

| SMILES | Modification of hemoglobin [%] |
| --- | --- |
| CN(C)C(=O)Oc1ccccc1C(=O)O | 0 |

assay: Effect of compound on modification of oxy form of hemoglobin was expressed as percent modification at 10 mM concentration; assay type: functional; summary of the method: as §2

| SMILES | Modification of hemoglobin [%] |
| --- | --- |
| CN(C)C(=O)Oc1c(Br)cc(Br)cc1C(=O)OCc1ccccc1 | 0 |
| COC(=O)c1ccc(OC(N)=O)cc1 | 89 |
| CN(C)C(=O)Oc1ccccc1C(=O)OCc1ccccc1 | 0 |
| COC(=O)c1ccccc1OC(N)=O | 83 |
| NC(=O)Oc1ccccc1C(=O)O | 94 |

assay: Effect of compound on oxygen affinity, was expressed as P50 (mmHg) at 5 mM concentration in the absence of Inositol hexa phosphate (IHP); assay type: functional; summary of the method: as §2

| SMILES | P50 [mmHg] |
| --- | --- |
| CN(C)C(=O)Oc1c(Br)cc(Br)cc1C(=O)OCc1ccccc1 | 6 |
| COC(=O)c1ccc(OC(N)=O)cc1 | 6 |
| CN(C)C(=O)Oc1ccccc1C(=O)OCc1ccccc1 | 6 |
| COC(=O)c1ccccc1OC(N)=O | 6 |
| NC(=O)Oc1ccccc1C(=O)OCc1ccccc1 | 6 |
| NC(=O)Oc1ccccc1C(=O)O | 6 |

assay: Effect of compound on oxygen affinity, expressed as P50 (mmHg) at 10 mM concentration in the presence of 2 mM Inositol hexa phosphate (IHP); assay type: functional; summary of the method: as §1

| SMILES | P50 [mmHg] |
| --- | --- |
| NC(=O)Oc1ccccc1 | 30 |

assay: Effect of compound on oxygen affinity, was expressed as P50 (mmHg) at 5 mM concentration in the presence of Inositol hexa phosphate (IHP); assay type: functional; summary of the method: as §2

| SMILES | P50 [mmHg] |
| --- | --- |
| CN(C)C(=O)Oc1c(Br)cc(Br)cc1C(=O)OCc1ccccc1 | 41 |
| COC(=O)c1ccc(OC(N)=O)cc1 | 33 |
| CN(C)C(=O)Oc1ccccc1C(=O)OCc1ccccc1 | 42 |
| COC(=O)c1ccccc1OC(N)=O | 35 |
| NC(=O)Oc1ccccc1C(=O)OCc1ccccc1 | 37.5 |
| NC(=O)Oc1ccccc1C(=O)O | 33 |

assay: Effect of compound on modification of oxy form of hemoglobin was expressed as percent modification at 5 mM concentration; assay type: functional; summary of the method: as §2

| SMILES | Modification of hemoglobin [%] |
| --- | --- |
| CN(C)C(=O)Oc1c(Br)cc(Br)cc1C(=O)OCc1ccccc1 | 0 |
| COC(=O)c1ccc(OC(N)=O)cc1 | 61 |
| CN(C)C(=O)Oc1ccccc1C(=O)OCc1ccccc1 | 0 |
| COC(=O)c1ccccc1OC(N)=O | 54 |
| NC(=O)Oc1ccccc1C(=O)OCc1ccccc1 | 45 |
| NC(=O)Oc1ccccc1C(=O)O | 62 |

assay: Effect of compound on modification of oxy form of hemoglobin expressed as percent modification at 10 mM concentration; assay type: functional; summary of the method: as §1

| SMILES | Modification of hemoglobin [%] |
| --- | --- |
| NC(=O)Oc1ccccc1 | 67 |

assay: Effect of compound on modification of deoxy form of hemoglobin expressed as percent modification at 5 mM concentration; assay type: functional; summary of the method: as §1

| SMILES | Modification of hemoglobin [%] |
| --- | --- |
| NC(=O)Oc1ccccc1 | 40 |

assay: Effect of compound on oxygen affinity, was expressed as P50 (mmHg) at 10 mM concentration in the presence of 2 mM Inositol hexa phosphate (IHP); assay type: functional; summary of the method: as §1

| SMILES | P50 [mmHg] |
| --- | --- |
| CN(C)C(=O)Oc1c(Br)cc(Br)cc1C(=O)OCc1ccccc1 | 41 |
| CN(C)C(=O)Oc1ccccc1C(=O)O | 42 |
| COC(=O)c1ccc(OC(N)=O)cc1 | 23 |
| CN(C)C(=O)Oc1ccccc1C(=O)OCc1ccccc1 | 44 |
| COC(=O)c1ccccc1OC(N)=O | 25 |
| NC(=O)Oc1ccccc1C(=O)O | 22 |

assay: Effect of compound on modification of oxy form of hemoglobin expressed as percent modification at 5 mM concentration; assay type: functional; summary of the method: as §1

| SMILES | Modification of hemoglobin [%] |
| --- | --- |
| NC(=O)Oc1ccccc1 | 44 |

assay: Effect of compound on oxygen affinity, expressed as P50 (mmHg) at 5 mM concentration in the absence of Inositol hexa phosphate (IHP); assay type: functional; summary of the method: as §1

| SMILES | P50 [mmHg] |
| --- | --- |
| NC(=O)Oc1ccccc1 | 6 |
